Results gathered from unrelated publications.
Target: Bone morphogenetic protein receptor type-1B (BMPR1B, Homo sapiens, UniProt O00238)

Compound | read-out | method | concentration | remaining binding
CN(c1nccc(-c2cnn3ncccc23)n1)C1CC1 | binding | – | 1 µM | 76%
O=C(c1ccc(Nc2ncc(Cl)c(-c3ccc(Cl)s3)n2)cc1)N1CCC(N2CCCC2)CC1 | binding | competition with immobilised ligand | 1 µM | 18%
CC1=C(C#N)C(c2ccc3c(c2)c(NC(=O)c2ccccc2C)nn3C)C(C#N)=C(C)N1 | cell-free assay | competition with immobilised ligand | 1 µM | 91%
O=C(c1ccc(Nc2nccc(-c3cc4ccccc4s3)n2)cc1)N1CCC(N2CCCC2)CC1 | binding | competition with immobilised ligand | 1 µM | 41%
COc1ccc2c(c1)O[C@H](c1ccc(OC)c(OC)c1)C[C@@H]2NC(=O)C1(c2ccc3c(c2)OC(F)(F)O3)CC1 | cell-free assay | competition with immobilised ligand | 1 µM | 100%
COc1cnc(Nc2cccc(S(N)(=O)=O)c2)nc1N1CCN(c2ccccc2)CC1 | binding | competition with immobilised ligand | 1 µM | 87%
C[C@H]1CCN(c2nccc(-c3cnn4ncccc34)n2)C1 | binding | – | 1 µM | 60%
C[C@@H]1CN(c2cc(-c3nn(C)c4ccc(OC5(C)CC5)cc34)ncn2)C[C@H](C)O1 | cell-free assay | competition with immobilised ligand | 1 µM | 77%
CC1CCCN1c1nccc(-c2cnn3ncccc23)n1 (stereo not shown) | binding | – | 1 µM | 84%
O=C(NCCCN1CCOCC1)c1ccc(Nc2nccc(-c3cc4ccccc4s3)n2)cc1 | binding | competition with immobilised ligand | 1 µM | 34%
Nc1ncc2c(n1)-c1c([nH]c3ccc(C#CC4CC4)cc13)CCCC2 | binding | competition with immobilised ligand | 1 µM | 96%
FC(F)(F)Oc1cccc(-c2cnc3ccc(-c4ccncc4)nn23)c1 | cell-free assay | competition with immobilised ligand | 5 µM | 22%
CCOC(=O)c1cc2cc(-c3cc(C(=O)NCc4ccc(C(=O)O)cc4)nn3C)ccc2[nH]1 | cell-free assay | competition with immobilised ligand | 0.1 µM | 96%
O=C(Nc1c[nH]nc1C(=O)NC1CCNCC1)c1cc(F)cc(F)c1 | binding | competition with immobilised ligand | 1 µM | 84%
CN(C)c1ncc(F)c(-c2cnn3ncccc23)n1 | binding | – | 1 µM | 64%
Cc1cc(C)c(-n2ccn3nc(-c4cccnc4)cc23)cc1NC(=O)c1cc(C#N)cc(S(F)(F)(F)(F)F)c1 | cell-free assay | competition with immobilised ligand | 0.1 µM | 72.3%
CN(C)c1nccc(-c2cnc3ncccn23)n1 | binding | – | 1 µM | 82%
COc1cnc(Nc2cccc(S(N)(=O)=O)c2)nc1N1CCN(c2ccccc2)C(=O)C1 | binding | competition with immobilised ligand | 1 µM | 100%
N[C@@H]1CCN(c2nccc(-c3cnn4ncccc34)n2)C1 | binding | – | 1 µM | 94%
c1cncc(-c2cccc(Nc3nccc(NC4CCCCC4)n3)c2)c1 | binding | competition with immobilised ligand | 10 µM | 47%
CN(C)c1nccc(-c2cnn3ncccc23)n1 | binding | – | 1 µM | 76%
CN([C@@H]1CCc2c(CC(=O)O)c3cc(S(C)(=O)=O)ccc3n2C1)S(=O)(=O)c1ccc(F)cc1 | cell-free assay | competition with immobilised ligand | 1 µM | 100%
